According to article PMC6357779 (Journal of biomolecular screening, 2013):
Where a SMILES comes first, the peptide text is derived from it. The star is where a group is joined. Cbz = O=C(OCc1ccccc1)*

Legend:
[1] = tested on: estrogen receptor (ERE-tk-luc reporter) in MCF-7 cells; assay: ERE-tk-luc luciferase transactivation assay in MCF-7 cells; type: cell-based, human; details: MCF-7, 10 μM compound, 24 h, RLU normalized to no compound added
[2] = molecular target: GFP-GRER chimera (N-terminus of the glucocorticoid receptor fused to the human ERα ligand binding domain) (Homo sapiens, UniProt P03372); assay: GFP-GRER nuclear translocation high-content imaging assay in 6020 cells; type: cell-based
GFP-GRER chimera (N-terminus of the glucocorticoid receptor fused to the human ERα ligand binding domain), sequence (P03372 302-595, change not shown): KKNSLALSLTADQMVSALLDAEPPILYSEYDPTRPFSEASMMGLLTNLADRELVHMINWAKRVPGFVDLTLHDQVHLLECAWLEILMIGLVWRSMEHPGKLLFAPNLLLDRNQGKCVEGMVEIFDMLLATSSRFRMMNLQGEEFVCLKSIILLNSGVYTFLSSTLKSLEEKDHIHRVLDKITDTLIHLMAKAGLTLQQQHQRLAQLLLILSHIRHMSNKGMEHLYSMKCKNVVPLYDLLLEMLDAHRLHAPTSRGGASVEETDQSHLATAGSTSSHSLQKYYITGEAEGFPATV
GFP-GRER chimera (N-terminus of the glucocorticoid receptor fused to the human ERα ligand binding domain), sequence (P06536 1-565, change not shown, further chain): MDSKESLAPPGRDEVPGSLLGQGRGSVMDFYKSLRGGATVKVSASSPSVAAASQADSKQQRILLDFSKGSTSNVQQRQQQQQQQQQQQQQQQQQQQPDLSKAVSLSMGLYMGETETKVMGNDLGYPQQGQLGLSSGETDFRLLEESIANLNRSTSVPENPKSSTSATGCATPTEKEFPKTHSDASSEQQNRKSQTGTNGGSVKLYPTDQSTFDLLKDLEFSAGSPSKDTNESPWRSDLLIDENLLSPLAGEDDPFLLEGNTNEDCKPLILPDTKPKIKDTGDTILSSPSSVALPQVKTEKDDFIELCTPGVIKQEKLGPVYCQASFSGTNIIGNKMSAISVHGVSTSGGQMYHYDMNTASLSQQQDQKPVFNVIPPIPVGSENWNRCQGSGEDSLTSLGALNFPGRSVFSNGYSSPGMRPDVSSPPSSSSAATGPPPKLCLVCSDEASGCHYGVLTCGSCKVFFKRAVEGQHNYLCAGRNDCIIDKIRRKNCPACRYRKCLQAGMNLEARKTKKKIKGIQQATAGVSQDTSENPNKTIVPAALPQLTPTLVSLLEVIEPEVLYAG

[3] = tested on: estradiol-mediated transactivation (ERE-tk-luc) in MCF-7 cells; assay: Estradiol competition transactivation luciferase reporter assay in MCF-7 cells; type: cell-based, human
Summary of the method: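 MCF-7 cells moved to phenol red–free DMEM with 10% charcoal-stripped FBS for 24 h, then plated at 100,000 cells/well (96-well). Next day each well was transfected with 200 ng ERE-tk-luc plasmid using Lipofectamine LTX. Cells then received 100 nM estradiol alone, test compound alone (100 nM), or estradiol plus 100 nM, 1 μM or 10 μM test compound. Bright-Glo luminescence was read, and RLU normalized to no-compound wells. Triplicates, three biological replicates.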

[4] = MCF-7, 100 nM estradiol + 10 μM compound

Molecule: C[C@]12CC[C@@H]3c4ccc(O)cc4C[C@@H](CCCCCCCCC[S+]([O-])CCCC(F)(F)C(F)(F)F)[C@H]3[C@@H]1CC[C@@H]2O (stereo partly drawn) [ICI 182,780]
- fold transactivation induction (transactivation potential) [1]: 0.24

Molecule: CC(C)C[C@@H](C=O)NC(=O)[C@H](CC(C)C)NC(=O)[C@H](CC(C)C)NC(=O)OCc1ccccc1 [MG132] (Cbz-Leu-Leu-Leu-aldehyde)
- fold transactivation induction (transactivation potential) [1]: 0.61
- EC50 [2]: 192 nM

Molecule: CC#C[C@]1(O)CC[C@H]2[C@@H]3CCC4=CC(=O)CCC4=C3[C@@H](c3ccc(N(C)C)cc3)C[C@@]21C [RU486]
- fold transactivation induction (transactivation potential) [1]: 0.4

Molecule: CC(C)C[C@H](NC(=O)[C@H](Cc1ccccc1)NC(=O)c1cnccn1)B(O)O [bortezomib]
- decrease in estradiol-mediated transactivation ([3]; MCF-7, 100 nM estradiol + 100 nM compound): 60%
- decrease in estradiol-mediated transactivation ([3]; MCF-7, 100 nM estradiol + 1 μM compound): 54%
- decrease in estradiol-mediated transactivation [3, 4]: 29%
- fold transactivation induction (transactivation potential) [1]: 0.78
- EC50 [2]: 37 nM

Molecule: O=C(c1ccc(OCCN2CCCCC2)cc1)c1c(-c2ccc(O)cc2)sc2cc(O)ccc12 [raloxifene]
- fold transactivation induction (transactivation potential) [1]: 0.89

Molecule: CC/C(=C(\c1ccccc1)c1ccc(OCCN(C)C)cc1)c1ccccc1 [tamoxifen]
- decrease in estradiol-mediated transactivation [3, 4]: 51%

Molecule: tetrocarcin A [NSC 333856]
- fold transactivation induction (transactivation potential) [1]: 1.34
